KCNQ1 act: potentiates or activates the human KCNQ1 potassium channel; B-score at 10 µM; actives 0.35% (n = 310,000); CHO-K1 KCNQ1, thallium flux FluxOR fluorescence; active compounds read high; AID 2648; P51787;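 active = fluorescence ratio B-score, a plate-corrected score, at least three library SD, with initial intensity B-score within 5 SD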
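assay system = KCNQ1-transfected CHO-K1 cells | medium = assay buffer with matched DMSO | probe or stimulus = depolarizing K+/Tl+ stimulus, K2SO4 and Tl2SO4 each 12.5 mM in 5x stock | dosing = single dose | incubation = dye 90 min, compound 20 min, room temperature | detection = kinetic FluxOR fluorescence, 10 s baseline plus 110 s post-stimulus | evaluation = ratio B score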
KCNK9 inh: blocks the human KCNK9 two-pore domain potassium channel; Q9NPC2; HEK293 KCNK9, FluxOR thallium flux fluorescence; active compounds read low; B-score at 10 µM; actives 1.2% (n = 310,000); AID 488922;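 active = ratio B-score over 3 SD below the library mean, with starting fluorescence within 5 SD of its mean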;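 note: negative B-score means less thallium flux so channel inhibition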
Target sequence (Q9NPC2 whole entry, looked up, the tested form may be a part): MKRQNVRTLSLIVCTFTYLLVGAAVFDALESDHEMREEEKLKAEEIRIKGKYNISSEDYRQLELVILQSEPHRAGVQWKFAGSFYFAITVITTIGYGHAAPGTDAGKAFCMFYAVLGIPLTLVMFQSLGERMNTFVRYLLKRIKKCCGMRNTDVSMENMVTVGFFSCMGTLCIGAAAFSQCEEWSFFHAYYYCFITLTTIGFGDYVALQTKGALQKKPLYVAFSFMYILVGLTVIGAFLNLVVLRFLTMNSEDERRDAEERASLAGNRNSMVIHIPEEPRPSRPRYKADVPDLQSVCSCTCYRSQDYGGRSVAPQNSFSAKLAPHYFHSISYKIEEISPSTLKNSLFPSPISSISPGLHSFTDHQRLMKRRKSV
KCNQ1 inh: human KCNQ1 channel inhibition | CHO-K1 KCNQ1, FluxOR thallium flux fluorescence; active compounds read high | B-score at 10 µM | actives 1.3% (n = 310,000) | AID 2642;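 active = compounds whose thallium flux B-score, printed positive for inhibition, exceeds three library SD while starting fluorescence stays within three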;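 note: channel opened by potassium depolarization with thallium stimulus after 20 min compound exposure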
KCNK3 inh: human KCNK3 channel inhibition, primary screen | B-score at 10 µM | CHO-KCNK3 thallium flux, FluxOR fluorescence; active compounds read low | O14649 | actives 0.84% (n = 340,000);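 active = B-score under library mean minus 4 SD, starting fluorescence ratio at most library mean plus 5 SD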;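 note: more negative B-score means stronger inhibition of thallium flux through KCNK3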
Target sequence (O14649 whole entry, looked up): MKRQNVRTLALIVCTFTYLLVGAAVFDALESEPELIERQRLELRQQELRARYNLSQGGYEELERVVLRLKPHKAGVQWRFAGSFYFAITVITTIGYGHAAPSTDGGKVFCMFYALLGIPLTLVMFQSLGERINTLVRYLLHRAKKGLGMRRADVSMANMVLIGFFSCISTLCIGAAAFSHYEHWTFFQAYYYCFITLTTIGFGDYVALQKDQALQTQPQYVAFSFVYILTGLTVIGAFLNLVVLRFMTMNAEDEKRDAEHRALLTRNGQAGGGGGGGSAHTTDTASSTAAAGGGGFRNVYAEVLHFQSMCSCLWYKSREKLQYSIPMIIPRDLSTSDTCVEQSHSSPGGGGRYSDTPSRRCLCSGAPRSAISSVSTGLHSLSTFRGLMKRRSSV
KCC2 mod: modulators of human KCC2 chloride dependent transport; actives 2.2% (n = 190,000); KCC2 cells, thallium flux FluoZin-2 fluorescence; Q9H2X9; AID 1456; B-score of Tl+ flux slope (higher = more flux/activation; lower = inhibition) at 10 µM;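 active = thallium flux slope and its plate-corrected score both differing from the plate sample mean at a set confidence after two filtering rounds, in either direction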;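 note: slope of fluorescence scaled to starting intensity during 10 to 20 s after thallium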
hERG protect: compounds protecting human hERG from proarrhythmic drug block; actives 0.51% (n = 310,000); CHO-hERG, FluxOR thallium flux, dofetilide IC70 present; activation (rescue from dofetilide block), less the hit threshold, % at 10 µM;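 active = activation above the mean of controls blocked by dofetilide plus 5 SD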;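 note: thallium influx through hERG after potassium depolarization seen as dye fluorescence rise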
KCC2 secondary: KCC2 (human) modulation, secondary assay. normalised thallium flux (F/F0 slope) at 10 µM. AID 1713. HEK293-KCC2, thallium flux, FluoZin2 fluorescence; active compounds read high. actives 15% (n = 3,700). shares compounds with KCC2 mod;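 active = thallium flux slope above the same plate's solvent-only control mean plus 3 SD; inconclusive = the two replicate wells disagree; inactive = no significant difference from solvent-only control wells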
KCC2 bumet counter: thallium flux despite bumetanide block in KCC2 cells, secondary assay 3; shares compounds with KCC2 mod; HEK293-KCC2 + bumetanide/ouabain, thallium flux FluoZin2; active compounds read high; normalized thallium flux at 10 µM; actives 49% (n = 3,700);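 active = thallium entry rate above the same plate's blocked-transporter control wells by more than 3 SD; inconclusive = the two repeat wells disagree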;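 note: raw slope of fluorescence over initial fluorescence between 10 and 20 s after thallium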
KCC2 secondary2: KCC2 (human) modulation, second secondary assay. shares compounds with KCC2 mod. actives 23% (n = 3,700). normalized thallium flux at 10 µM. HEK293-KCC2, thallium flux FluoZin2 fluorescence; actives lie on both sides; F/F0 rise rate, 10–20 s post-thallium;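 active = thallium flux slope more than 3 SD above or below the plate's solvent-only control mean, mostly below; inconclusive = the two repeat wells disagreed; inactive = no significant shift from solvent-only controls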
HEK counter1: parental HEK flux effect, counter-screen; HEK293 parental cells, thallium flux FluoZin2, ouabain; baseline-ratio fluorescence slope, 10–20 s after thallium; shares compounds with KCC2 mod; thallium flux rate (normalised fluorescence) at 10 µM; AID 1716; actives 46% (n = 3,700);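 active = thallium flux rate significantly above the same plate's solvent-only control wells, beyond their mean plus 3 SD; inconclusive = the two replicate wells gave conflicting results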
KCC2 retest ouab: modulates human KCC2 on retest with ouabain; raw Tl+ flux slope (below DMSO = inhibition, above = activation) at 10 µM; actives 48% (n = 3,700); shares compounds with KCC2 mod; HEK293-KCC2, thallium flux FluoZin2 fluorescence; bidirectional: low = inhibitor, high = activator; AID 1717;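 active = thallium flux slope beyond 3 SD from same-plate DMSO control mean in most replicates, usually higher, sometimes lower; inconclusive = repeat tests gave conflicting results; inactive = no significant difference from controls in most replicates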;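 note: slope of initial-normalized fluorescence between seconds 10 and 20 after thallium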
HEK counter2: acts in parental HEK cells, second KCC2 counter-screen; shares compounds with KCC2 mod; HEK293 parental, thallium flux FluoZin-2 fluorescence slope; thallium flux slope at 10 µM; actives 33% (n = 3,700); AID 1718;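 active = thallium flux slope above the same plate's solvent-control mean plus 3 SD in both duplicate wells; inconclusive = duplicate wells that disagreed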;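 note: run without ouabain in cells lacking the KCC2 cotransporter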
A number is an active result; . = inactive; ? = inconclusive; / = no result shown. Rows were chosen to be rich in hits. Some 4.1% of all compounds tested hit in one or more screens of this group.

SMILES	KCNQ1 act	KCNK9 inh	KCNQ1 inh	KCNK3 inh	KCC2 mod	hERG protect	KCC2 secondary	KCC2 bumet counter	KCC2 secondary2	HEK counter1	KCC2 retest ouab	HEK counter2
CCOc1ccc(NC(=S)NNC(=O)c2ccc(Br)cc2)cc1	.	.	6	.	24	.	0.014	0.055	.	?	0.046	?
CCOC(=O)C1=C(COC(=O)c2ccc(OC)c(S(=O)(=O)N3CCOCC3)c2)NC(=O)NC1C (configuration not stated)	/	/	/	.	/	/	/	/	/	/	/	/
Cc1ccc(CCNC(=O)C2CCC(CNc3c(N4CCCC4)c(=O)c3=O)CC2)cc1 (configuration not stated)	.	.	.	.	/	.	.	?	.	?	.	.
Clc1nc(CN2CCOCC2)nc2sc3c(c12)CCC3	.	.	.	.	.	.	/	/	/	/	/	/
CC(C)N(Cc1ccccc1)C(=O)COC(=O)c1cc[n+]([O-])cc1	/	/	/	.	/	/	/	/	/	/	/	/
Cc1ccc(C2CC(C(F)(F)F)n3nc(C(=O)NCC4CCCO4)cc3N2)cc1 (configuration not stated)	.	.	.	/	-4.17	.	.	.	.	.	.	.
CN1CCN(C(=S)NC(=O)c2ccc(Cl)cc2)CC1	.	.	.	.	14	.	.	0.02	.	0.018	0.029	0.017
Cc1ccccc1Cn1c(O)c(N=NC(=S)Nc2ccccc2F)c2ccccc21	.	.	.	.	9.56	35.6	?	0.0254	.	?	?	?
Cc1cc(C)c(NC(=O)NC(=O)c2cccc(F)c2)c(C)n1	.	.	.	.	-4.1	.	.	.	.	.	.	?
CC(C)Sc1nnc([C@H](Cc2c[nH]c3ccccc23)NC(=O)OC(C)(C)C)o1	.	.	.	.	-6.3	.	.	.	0.028	?	0.013	.
COc1ccc2[nH]c(=O)c(CN(CCc3ccccc3)C(C)=O)cc2c1	.	.	.	.	/	.	/	/	/	/	/	/
COc1ccc(C(=O)N/N=C/c2ccc(OC(=O)c3ccccc3)cc2)cc1	.	.	.	.	.	.	/	/	/	/	/	/
CCOC(=O)Cc1csc(SCC(=O)Nc2cccc(Cl)c2)n1	.	.	.	.	.	.	/	/	/	/	/	/
NC1=NC[C@@H](Cc2ccc(O)cc2)N1CCc1cc(C(F)(F)F)cc(C(F)(F)F)c1	.	.	.	.	-3.2	.	.	.	0.022	.	0.014	.
C=CCNC(=S)Nc1nc2c(cc1C(=O)OCC)COC(C)(C)C2	.	.	.	.	8.5	.	.	0.022	.	0.02	0.029	0.021
O=C(O)/C(=C\c1ccc(Cl)c([N+](=O)[O-])c1)c1ccc(S(=O)(=O)N2CCCCC2)s1	.	.	.	.	-7.8	.	.	.	.	.	0.011	.
Cc1oc2cc(O)ccc2c(=O)c1-c1cnn(-c2ccccc2)c1	.	.	.	.	.	.	/	/	/	/	/	/
CCC(C)n1c(=S)[nH]c2ccccc2c1=O (configuration not stated)	14	.	.	.	101	13.7	0.0422	0.142	0.0546	0.133	0.11	0.0392
CCCn1c(/C=C/c2ccccc2)nc2ccccc21	.	.	.	.	/	.	/	/	/	/	/	/
Cn1c(SCC(=O)NCc2ccccc2)nc2ccccc21	.	.	.	.	.	.	?	.	.	.	.	.
COc1ccc(/C=C2/SC(c3ccc(C)cc3)=NC2=O)cc1OC	.	.	.	.	/	.	/	/	/	/	/	/
COc1ccc(CNc2cccnc2)c(OC)c1OC	/	/	/	.	/	/	/	/	/	/	/	/
c1coc(-c2nnc3sc(Cc4cccs4)nn23)c1	.	.	.	.	/	.	.	.	.	.	?	.
COc1ccc(N(C)S(=O)(=O)c2ccc(Cl)c(C(=O)NCCc3ccc(Cl)cc3)c2)cc1	.	.	.	.	-6.1	.	.	.	0.018	0.0054	0.0095	.
CCC(CC)NC(=O)COC(=O)c1ccc(NS(=O)(=O)c2ccc3c(c2)OCCO3)cc1	.	.	.	.	2.7	.	.	.	.	.	.	0.01
SMILES	KCNQ1 act	KCNK9 inh	KCNQ1 inh	KCNK3 inh	KCC2 mod	hERG protect	KCC2 secondary	KCC2 bumet counter	KCC2 secondary2	HEK counter1	KCC2 retest ouab	HEK counter2
COc1ccccc1-c1nnc(SCC(=O)Nc2nc(-c3ccccc3)cs2)n1C	.	.	.	.	-4	6.1	?	.	.	.	0.015	.
O=c1c2cccnc2n(-c2ccccc2)n1Cc1c(Cl)cccc1Cl	.	.	.	.	.	.	/	/	/	/	/	/
O=C1CC(=O)NC(SCC(=O)Nc2ccccc2[N+](=O)[O-])=N1	.	.	.	.	/	.	/	/	/	/	/	/
Cc1ccc(CNCc2cc(Cl)ccc2O)cc1	/	/	/	.	/	/	/	/	/	/	/	/
NS(=O)(=O)c1ccc(CCNC(=O)CSc2ccc([N+](=O)[O-])cc2)cc1	.	.	.	.	/	.	/	/	/	/	/	/
COc1cccc(CN2C(=O)C(C)N(C(=O)c3c(F)cccc3F)c3ccccc32)c1 (configuration not stated)	.	.	.	.	/	.	/	/	/	/	/	/
CC1CCN(CCCn2c(=S)[nH]c3c(sc4ccccc43)c2=O)CC1	.	.	.	.	20	.	.	0.015	.	0.016	0.026	0.018
O=C(NC(=S)NNC(=O)[C@H]1C[C@@H]1c1ccccc1)c1cccc(F)c1	.	.	.	.	67.4	9.4	.	0.086	0.0599	0.0608	0.0673	0.0502
CN(C)CCCNC(=O)c1ccccn1	.	.	.	.	.	.	/	/	/	/	/	/
COc1c(/C=C2\SC(=Nc3ccccc3Cl)NC2=O)cccc1[N+](=O)[O-]	.	.	.	.	/	.	/	/	/	/	/	/
Cc1ccc(NC(=S)N2CCCCC2)cc1C	.	.	.	.	.	.	/	/	/	/	/	/
c1ccc(CNc2ncnc3ccccc23)cc1	.	.	.	.	.	.	/	/	/	/	/	/
